Laboratory results taken from ChEMBL document CHEMBL4007460, “17β-Hydroxywithanolides as Sensitizers of Renal Carcinoma Cells to Tumor Necrosis Factor-α Related Apoptosis Inducing Ligand (TRAIL) Mediated Apoptosis: Structure-Activity Relationships” (J Med Chem, 2017).
Calls of active or inactive are those of the source. No cut-off for these calls is given here.

How the values were obtained:
ACHN [1] = test: Induction of DR5 expression in human ACHN cells by Western blotting method; format: functional, cell-based
[2] = Glutathione reactivity in DMSO assessed as formation of MIchael adduct with GSH at pH 7.4 after 24 hrs in presence of NAC by HPLC method
Summary of the method: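 Withanolide (2.12 μM in DMSO, 0.5 mL) mixed with equal volume of 4.24 μM GSH or NAC solution at pH 7.4, 37 °C. Aliquots taken at 0, 0.5, 2, 4, 8, 24 h, stored −80 °C; unreacted withanolide quantified by C18 HPLC (H2O with 40 mM NH4OAc–MeOH gradient, UV 230 nm) using peak area.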

ACHN [3] = test: Cytotoxicity in human ACHN cells assessed as viable cells at 1250 to 5000 nM after 48 hrs by MTS assay; format: cell-based; settings: 5 µM
ACHN [4] = test: Induction of BIP expression in human ACHN cells at 2.5 to 5 uM measured after 24 hrs by Western blotting method; format: functional, cell-based
ACHN [5] = test: Sensitization of TRAIL-induced apoptosis in human ACHN cells assessed as increase in caspase8 activation at 125 to 1000 nM preincubated for overnight followed by addition of TRAIL for 90 mins measured after 18 hrs by Western blot analysis; format: functional, cell-based
Summary of the method: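 ACHN cells plated 1.5×10^6/well, grown overnight, treated overnight (18 h) with compound at 125–1000 nM, then TRAIL for 90 min before RIPA lysis (with zVAD-FMK). 20 μg protein immunoblotted for pro- and cleaved caspase-8 and caspase-3; GAPDH loading control. TRAIL given as 200 ng/mL in methods, 50 ng/mL in legend.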

CAKI-1 = test: Sensitization of TRAIL-induced apoptosis in human Caki1 cells assessed as reduction in cell viability at 125 to 500 nM preincubated for 2 hrs followed by addition of TRAIL measured after 18 hrs by MTS assay; format: functional, cell-based
Summary of the method: (§1)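 Caki-1, SN12C or UO-31 renal cells seeded 5000/well, grown overnight at 37 °C, pretreated with compound across a concentration range for 2 h, then TRAIL 50 ng/mL added for 18 h more at 37 °C. Medium: RPMI, 5% FCS with supplements. Viable cells by MTS (2 h, A490); growth inhibition = (media − treatment)/media ×100. Triplicate, ≥3 experiments.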

ACHN [6] = test: Induction of CHOP expression in human ACHN cells at 2.5 to 5 uM measured after 24 hrs by Western blotting method; format: functional, cell-based
ACHN [7] = test: Cytotoxicity in human ACHN cells assessed as reduce cell number after 48 hrs by MTS assay; format: cell-based
Summary of the method: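 ACHN cells exposed to compound for 48 h at 37 °C; viable cell number by MTS read-out. Triplicate determinations; IC50 (concentration reducing cell number by 50%) from 3 independent experiments, ± SD.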

SN12C = test: Sensitization of TRAIL-induced apoptosis in human SN12C cells assessed as reduction in cell viability at 125 to 500 nM preincubated for 2 hrs followed by addition of TRAIL measured after 18 hrs by MTS assay; format: functional, cell-based; summary of the method: as §1
UO-31 = test: Sensitization of TRAIL-induced apoptosis in human UO31 cells assessed as reduction in cell viability at 125 to 500 nM preincubated for 2 hrs followed by addition of TRAIL measured after 18 hrs by MTS assay; format: functional, cell-based; summary of the method: as §1
ACHN [8] = test: Reduction cFLIP level in human ACHN cells at 500 nM after 18 hrs by Western blot analysis; format: functional, cell-based
Summary of the method: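 ACHN cells (RPMI, 5% FBS) plated 1.5×10^6/well, grown overnight at 37 °C, then exposed to compound at 500 nM for 18 h. Lysed in RIPA with protease/phosphatase inhibitors and zVAD-FMK; 20 μg protein per lane immunoblotted with anti-FLIP (7F10); GAPDH as loading control.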

ACHN [9] = test: Induction of HSP70 expression in human ACHN cells at 2.5 to 5 uM measured after 24 hrs by Western blotting method; format: functional, cell-based
ACHN [10] = test: Sensitization of TRAIL-induced apoptosis in human ACHN cells assessed as reduction in cell viability preincubated for 2 hrs followed by addition of TRAIL measured after 18 hrs by MTS assay; format: functional, cell-based
Summary of the method: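 ACHN cells were seeded at 5000/well and rested overnight at 37 °C, in RPMI with 5% FCS, glutamine, NEAA, pyruvate, HEPES and 2-mercaptoethanol. Compound pretreatment ran 2 h, then TRAIL was added to 50 ng/mL for 18 h at 37 °C. Viability was read by MTS (2 h, A490). IC50 values (cell number reduced 50%) came from dose-response curves; triplicates, at least 3 independent experiments, ± SD.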

ACHN [11] = test: Reduction cFLIP level in human ACHN cells at 125 to 1000 nM after 16 hrs by Western blot analysis; format: functional, cell-based
ACHN [12] = test: Reduction cFLIP level in human ACHN cells at 125 to 1000 nM after 18 hrs by Western blot analysis
ACHN [13] = test: Sensitization of TRAIL-induced apoptosis in human ACHN cells assessed as increase in caspase8 activation at 125 to 1000 nM preincubated for overnight followed by addition of TRAIL for 90 mins measured after 6 hrs by Western blot analysis; format: functional, cell-based

Structure (SMILES) | Activity (ACHN [1]) | Activity [2] | Activity (ACHN [3]) | Activity (ACHN [4]) | Activity (ACHN [5]) | Activity (CAKI-1) | Activity (ACHN [6]) | Activity (ACHN [7]) | Activity (SN12C) | Activity (UO-31) | Activity (ACHN [8]) | Activity (ACHN [9]) | IC50 (ACHN [10]) [nM] | Activity (ACHN [11]) | Activity (ACHN [12]) | Activity (ACHN [13])
CC1=C(C)C(=O)O[C@@H]([C@](C)(O)[C@]2(O)CC[C@@]3(O)[C@@H]4C[C@H]5O[C@]56CC=CC(=O)[C@]6(C)[C@H]4CC[C@]23C)C1 [WITHANOLIDE E] | inactive | Active | Non-Toxic | inactive | Active | Active | inactive | Toxic | Active | Active | Active | inactive | 489 | – | – | –
CC(=O)OCC1=C(C)C[C@H]([C@@H](C)[C@H]2CC[C@H]3[C@@H]4C[C@H]5O[C@]56[C@H](OC(C)=O)C=CC(=O)[C@]6(C)[C@H]4CC[C@]23C)OC1=O | – | – | – | Active | – | – | Active | – | – | – | – | Active | – | inactive | – | –
CC1=C(CO)C(=O)O[C@@H]([C@@H](C)[C@H]2CC[C@H]3[C@@H]4C[C@H]5O[C@]56[C@@H](O)C=CC(=O)[C@]6(C)[C@H]4CC[C@]23C)C1 [WITHAFERIN A] | inactive | Active | Toxic | Active | inactive | inactive | Active | – | inactive | inactive | – | Active | > 2000 | – | inactive | –
CC(=O)OC[C@]12CC[C@H]3[C@@H](C[C@H]4O[C@]45CC=CC(=O)[C@]35C)[C@]1(O)CC[C@@]2(O)[C@@](C)(O)[C@H]1CC(C)=C(C)C(=O)O1 | inactive | Active | Non-Toxic | inactive | Active | Active | inactive | Toxic | Active | Active | Active | inactive | 164 | – | – | Active
CC1=C(C)C(=O)O[C@@H]([C@](C)(O)[C@]2(O)CC[C@@]3(O)[C@@H]4C[C@H]5O[C@]56[C@H](O)C=CC(=O)[C@]6(C)[C@H]4CC[C@]23C)C1 | inactive | Active | Non-Toxic | – | Active | Active | – | Toxic | Active | Active | Active | – | 67 | – | – | –
